In ChEMBL document CHEMBL4024752, “Noncovalent Protein Arginine Deiminase (PAD) Inhibitors Are Efficacious in Animal Models of Multiple Sclerosis” (J Med Chem, 2017):
Each block holds one compound with its values, some of them ahead of it. Active and inactive are the calls of the source. The calls are words filed in the database; no cut-off is given here.

How the values were obtained:
Mus musculus [1] = experiment: Antiinflammatory activity in MOG (35 to 55 residues)-induced C57BL/6 mouse autoimmune encephalomyelitis model assessed as improvement in physical disability at 50 mg/kg, ip administered daily measured on day 35 post immunization; format: functional, organism-based
Summary of the method: (§1)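 Female C57BL/6 mice, 8 weeks old, were immunized s.c. with 100 µg MOG peptide in CFA, plus 400 ng pertussis toxin i.p. at immunization and again at 48 h. Daily i.p. dosing at 50 mg/kg in PBS (pH 7.5) began at clinical score 2 and continued up to 60 days. Controls got an equal volume of PBS (n=5 vs 7). Clinical score and body weight were recorded daily.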

Mus musculus [2] = experiment: Antiinflammatory activity in MOG (35 to 55 residues)-induced C57BL/6 mouse autoimmune encephalomyelitis model assessed as survival rate at 50 mg/kg, ip administered daily up to 60 days (reference value: 80%); format: functional; settings: C57BL/6, ip, 1440 h
Mus musculus [3] = experiment: Antiinflammatory activity in MOG (35 to 55 residues)-induced C57BL/6 mouse autoimmune encephalomyelitis model assessed as reduction in inflammation in spinal cord at 50 mg/kg, ip administered daily measured at day 60 post immunization; format: functional, organism-based; settings: in the assay text read “brain” for “spinal cord”
Summary of the method: (§2)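 MOG/CFA-immunized female C57BL/6 mice were treated daily at 50 mg/kg i.p. in PBS from score 2 for up to 60 days; controls received PBS. At study end, brain and spinal cord sections were stained with H&E and Luxol Fast Blue. Inflammation was quantified as inflamed area over total tissue area by positive pixel count.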

Mus musculus [4] = experiment: Antiinflammatory activity in MOG (35 to 55 residues)-induced C57BL/6 mouse autoimmune encephalomyelitis model assessed as reduction in lesions in cerebellum at 50 mg/kg, ip administered daily up to 60 days by LFB/H and E staining based assay; format: functional, organism-based; summary of the method: as §2
Mus musculus [5] = experiment: Antiinflammatory activity in MOG (35 to 55 residues)-induced C57BL/6 mouse autoimmune encephalomyelitis model assessed as reduction in lesions in olfactory tract at 50 mg/kg, ip administered daily up to 60 days by LFB/H and E staining based assay; format: functional, organism-based; summary of the method: as §2
Mus musculus [6] = experiment: Antiinflammatory activity in MOG (35 to 55 residues)-induced C57BL/6 mouse autoimmune encephalomyelitis model assessed as reduction in lesions in internal capsule at 50 mg/kg, ip administered daily by LFB/H and E staining based assay; format: functional, organism-based; summary of the method: as §2
Mus musculus [7] = experiment: Antiinflammatory activity in MOG (35 to 55 residues)-induced C57BL/6 mouse autoimmune encephalomyelitis model assessed as reduction in accumulation of CD3 positive T-cells in brain at 50 mg/kg, ip administered daily up to 60 days by immunohistochemistry; format: functional, organism-based
Summary of the method: (§3)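 MOG/CFA-immunized female C57BL/6 mice were dosed daily at 50 mg/kg i.p. in PBS from score 2 for up to 60 days; PBS controls n=5, treated n=7. Brain sections were immunostained with anti-CD3. Stained cells per µm² were averaged over randomly selected areas.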

Mus musculus [8] = experiment: Antiinflammatory activity in MOG (35 to 55 residues)-induced C57BL/6 mouse autoimmune encephalomyelitis model assessed as reduction in accumulation of CD3 positive T-cells in internal capsule at 50 mg/kg, ip administered daily up to 60 days by immunohistochemistry; format: functional, organism-based; summary of the method: as §3
Mus musculus [9] = experiment: Antiinflammatory activity in MOG (35 to 55 residues)-induced C57BL/6 mouse autoimmune encephalomyelitis model assessed as reduction in accumulation of CD3 positive T-cells in cerebellum at 50 mg/kg, ip administered daily up to 60 days by immunohistochemistry; format: functional, organism-based; summary of the method: as §3
[10] = Elimination rate constant in C57BL/6 mouse serum at 50 mg/kg, ip administered as single dose measured up to 360 mins by UPLC-MS analysis; format: ADME, organism-based
Summary of the method: (§4)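 Healthy female C57BL/6 mice (n = 27, 18–22 g) received one i.p. dose of 50 mg/kg, given as a 10 mg/mL aqueous solution (equimolar HCl, pH raised to 6 with NaHCO3). Blood and brain were sampled at 0, 5, 15, 30, 45, 60, 120, 240 and 360 min, 3 mice per time point. Samples were spiked with benzophenone internal standard, lyophilized, extracted into methanol, and quantified by C18 UPLC-MS.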

[11] = Half life in C57BL/6 mouse serum at 50 mg/kg, ip administered as single dose by UPLC-MS analysis; format: ADME, organism-based; summary of the method: as §4
[12] = Cmax in C57BL/6 mouse serum at 50 mg/kg, ip administered as single dose measured up to 360 mins by UPLC-MS analysis; format: ADME, organism-based; parameters: dose 50 mg/kg, route intraperitoneal; summary of the method: as §4
[13] = Tmax in C57BL/6 mouse serum at 50 mg/kg, ip administered as single dose measured up to 360 mins by UPLC-MS analysis; format: ADME, organism-based; summary of the method: as §4
[14] = AUC (0 to 360 mins) in C57BL/6 mouse serum at 50 mg/kg, ip administered as single dose by UPLC-MS analysis; format: ADME, organism-based; parameters: dose 50 mg/kg, time < 6 hr, route intraperitoneal; summary of the method: as §4
[15] = Elimination rate constant in C57BL/6 mouse brain at 50 mg/kg, ip administered as single dose measured up to 360 mins by UPLC-MS analysis; format: ADME, organism-based; summary of the method: as §4
[16] = Half life in C57BL/6 mouse brain at 50 mg/kg, ip administered as single dose by UPLC-MS analysis; format: ADME, organism-based; summary of the method: as §4
[17] = Cmax in C57BL/6 mouse brain at 50 mg/kg, ip administered as single dose measured up to 360 mins by UPLC-MS analysis; format: ADME, organism-based; parameters: dose 50 mg/kg, route intraperitoneal; summary of the method: as §4
[18] = Tmax in C57BL/6 mouse brain at 50 mg/kg, ip administered as single dose measured up to 360 mins by UPLC-MS analysis; format: ADME, organism-based; summary of the method: as §4
[19] = AUC (0 to 360 mins) in C57BL/6 mouse brain at 50 mg/kg, ip administered as single dose by UPLC-MS analysis; format: ADME, organism-based; parameters: time < 6 hr, dose 50 mg/kg, route intraperitoneal; summary of the method: as §4
Mus musculus [20] = experiment: Toxicity in MOG (35 to 55 residues)-induced C57BL/6 mouse autoimmune encephalomyelitis model assessed as bdoy weight cahnges at 50 mg/kg, ip administered daily up to 60 days; format: organism-based; settings: in vivo, 1440 h; summary of the method: as §1
[21] = biological target: Protein-arginine deiminase type-4 (Homo sapiens, UniProt Q9UM07); experiment: Inhibition of full length human GST-tagged PAD4 expressed in baculovirus infected Sf9 insect cells preincubated for 30 mins followed by substrate addition measured after 30 mins
Protein-arginine deiminase type-4, sequence (Q9UM07 whole entry): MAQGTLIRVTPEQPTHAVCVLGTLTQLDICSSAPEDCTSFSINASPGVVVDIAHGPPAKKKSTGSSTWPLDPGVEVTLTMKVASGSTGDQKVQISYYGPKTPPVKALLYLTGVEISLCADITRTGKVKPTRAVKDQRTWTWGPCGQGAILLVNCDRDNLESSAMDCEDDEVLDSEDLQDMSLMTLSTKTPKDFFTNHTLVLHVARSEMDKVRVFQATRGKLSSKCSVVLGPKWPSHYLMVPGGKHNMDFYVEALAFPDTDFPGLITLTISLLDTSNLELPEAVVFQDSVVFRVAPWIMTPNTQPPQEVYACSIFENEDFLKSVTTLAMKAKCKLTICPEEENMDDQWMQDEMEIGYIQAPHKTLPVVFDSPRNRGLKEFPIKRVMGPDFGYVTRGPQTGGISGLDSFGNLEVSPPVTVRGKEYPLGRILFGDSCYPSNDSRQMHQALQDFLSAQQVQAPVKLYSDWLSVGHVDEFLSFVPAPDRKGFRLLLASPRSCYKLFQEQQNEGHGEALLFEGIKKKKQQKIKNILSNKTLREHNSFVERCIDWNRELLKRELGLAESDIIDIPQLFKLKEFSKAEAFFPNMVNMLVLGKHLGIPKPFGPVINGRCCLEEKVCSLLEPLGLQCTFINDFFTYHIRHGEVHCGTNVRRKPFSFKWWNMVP

[22] = biological target: T1, Protein-arginine deiminase type-1 (Homo sapiens, UniProt Q9ULC6); experiment: Inhibition of full length human GST-tagged PAD1 expressed in baculovirus infected Sf9 insect cells preincubated for 30 mins followed by substrate addition measured after 30 mins
T1 sequence (Q9ULC6 whole entry): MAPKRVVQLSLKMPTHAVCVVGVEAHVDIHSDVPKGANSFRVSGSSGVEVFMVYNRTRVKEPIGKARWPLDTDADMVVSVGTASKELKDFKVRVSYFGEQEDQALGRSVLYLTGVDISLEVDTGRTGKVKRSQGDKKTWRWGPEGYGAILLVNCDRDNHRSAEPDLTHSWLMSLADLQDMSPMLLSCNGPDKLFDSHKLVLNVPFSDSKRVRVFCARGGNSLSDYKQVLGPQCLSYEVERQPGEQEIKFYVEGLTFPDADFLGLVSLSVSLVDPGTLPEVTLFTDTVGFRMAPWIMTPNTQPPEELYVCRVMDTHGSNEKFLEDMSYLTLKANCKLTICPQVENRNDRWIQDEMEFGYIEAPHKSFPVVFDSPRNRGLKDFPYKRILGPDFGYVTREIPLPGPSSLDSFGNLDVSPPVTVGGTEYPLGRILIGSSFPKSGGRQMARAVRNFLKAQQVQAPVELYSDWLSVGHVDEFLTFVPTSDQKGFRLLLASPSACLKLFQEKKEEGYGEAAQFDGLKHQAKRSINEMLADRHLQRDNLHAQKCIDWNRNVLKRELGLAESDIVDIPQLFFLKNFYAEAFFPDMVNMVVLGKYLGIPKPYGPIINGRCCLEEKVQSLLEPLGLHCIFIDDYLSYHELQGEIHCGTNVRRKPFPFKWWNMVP
Summary of the method: (§5)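 Colorimetric citrulline assay at 37 °C in 100 mM Tris, 100 mM NaCl, 10 mM CaCl2, 5 mM DTT, pH 7.5, with about 5% DMSO. Enzyme (hPAD1 50 nM, mPAD2 100 nM) was preincubated with inhibitor (0.1–10 mM) for 30 min. Substrate was then added at 5 mM final for a further 30 min. Diacetyl monoxime/thiosemicarbazide reagent was added, samples were boiled 15 min, and A530 was read.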

[23] = biological target: Protein-arginine deiminase type-2 (Mus musculus, UniProt Q08642); experiment: Inhibition of full length mouse GST-tagged PAD2 expressed in baculovirus infected Sf9 insect cells preincubated for 30 mins followed by substrate addition measured after 30 mins; summary of the method: as §5
Protein-arginine deiminase type-2, sequence (Q08642 whole entry): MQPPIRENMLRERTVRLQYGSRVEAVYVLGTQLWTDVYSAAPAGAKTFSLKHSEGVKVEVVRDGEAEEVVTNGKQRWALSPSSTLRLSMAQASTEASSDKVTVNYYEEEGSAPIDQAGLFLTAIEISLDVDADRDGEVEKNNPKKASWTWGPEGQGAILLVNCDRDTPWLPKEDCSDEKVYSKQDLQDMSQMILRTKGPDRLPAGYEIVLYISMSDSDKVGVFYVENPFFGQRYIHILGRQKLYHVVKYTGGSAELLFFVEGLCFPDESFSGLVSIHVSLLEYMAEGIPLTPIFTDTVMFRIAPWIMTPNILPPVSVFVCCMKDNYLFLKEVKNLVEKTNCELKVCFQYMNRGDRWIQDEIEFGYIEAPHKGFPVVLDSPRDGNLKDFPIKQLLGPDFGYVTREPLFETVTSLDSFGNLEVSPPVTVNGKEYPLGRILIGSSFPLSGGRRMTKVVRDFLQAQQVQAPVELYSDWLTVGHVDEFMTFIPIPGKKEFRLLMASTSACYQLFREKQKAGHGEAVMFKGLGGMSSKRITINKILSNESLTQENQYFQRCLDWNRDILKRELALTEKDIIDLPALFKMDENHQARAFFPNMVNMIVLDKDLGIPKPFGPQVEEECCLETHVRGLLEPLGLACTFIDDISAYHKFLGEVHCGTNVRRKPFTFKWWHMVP

SMILES: Cl.Cn1cccc1C(=O)N[C@@H](CCn1ccnc1)C(=O)NCc1ccccc1
Activity (Mus musculus [1]): Active
survival at 50 mg/kg (Mus musculus [2]): 100%
Activity (Mus musculus [3]): Active
Activity (Mus musculus [4]): Active
Activity (Mus musculus [5]): Active
Activity (Mus musculus [6]): Active
Activity (Mus musculus [7]): Active
Activity (Mus musculus [8]): Active
Activity (Mus musculus [9]): Active
k el at 6 h [10]: 0.000333 s⁻¹
half-life [11]: 34.8 min
Cmax [12]: 12000 ng/mL
Tmax [13]: 15 min
AUC(0-t) at 6 h [14]: 8460 ng·h/mL
k el at 6 h [15]: 0.0003 s⁻¹
half-life [16]: 38.5 min
Cmax [17]: 170 ng/mL
Tmax [18]: 15 min
AUC(0-t) at 6 h [19]: 105 ng·h/mL
Activity (Mus musculus [20]): Non-Toxic

Ki [21]: 2820 µM
Ki [22]: 1090 µM
Ki [23]: 282 µM
SMILES: O=C(N[C@@H](CCn1ccnn1)C(=O)NCc1ccccc1)c1ccco1

Ki [22]: 112 µM
Ki [23]: 71 µM
SMILES: Cn1cccc1C(=O)N[C@@H](CCn1ccnn1)C(=O)NCc1ccccc1
